≈ marks a conversion by molar mass, not a printed value. *1 amine or outer side, *2 acyl side, *3 side chain or, on linkers, in order; H or OH if unused. Where a SMILES comes first, the peptide text is derived from it. The star is where a group is joined. X1 = c1ccc(CN(Cc2ccccc2)Cc2cccc(N*)c2)cc1; X2 = c1ccc(CN(Cc2ccccn2)Cc2cccc(N*)n2)nc1; Glutaryl = O=C(CCCC(=O)[*:2])[*:1]; OBn = c1ccc(CO*)cc1
Legend:
Klebsiella aerogenes [1] = experiment: Antibacterial activity against multidrug-resistant Enterobacter aerogenes EA289 overexpressing AcrAB-tolC assessed as growth inhibition after 18 hrs by two-fold serial dilution method; format: functional; conditions: EA289, 18 h
Outline: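 Inoculum 2 × 10^5 cfu in Mueller Hinton broth with 2-fold serial compound dilutions. MIC was scored after 18 h at 37 °C. Ciprofloxacin and fleroxacin served as internal reference antibiotics. Strains were routinely grown at 37 °C in LB.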

Escherichia coli [2] = experiment: Antibacterial activity against acrAB-deficient Escherichia coli AG100A assessed as growth inhibition after 18 hrs by two-fold serial dilution method; format: functional
Outline: (§1)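 Strains were routinely grown at 37 °C in LB broth or on LB agar, with kanamycin 50 μg·mL–1 added for AG100A and EA298 (EA298 is the tolC derivative of clinical MDR isolate EA289). MICs were read in Mueller Hinton broth with 2-fold serial dilutions, using an inoculum of 2 × 10^5 cfu per 200 μL, scored after 18 h at 37 °C. Ciprofloxacin and fleroxacin served as reference antibiotics.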

Escherichia coli [3] = experiment: Antibacterial activity against wild type Escherichia coli AG100 assessed as growth inhibition after 18 hrs by two-fold serial dilution method; format: functional; conditions: AG100, 18 h; outline: as §1
Klebsiella aerogenes [4] = experiment: Antibacterial activity against tolC-deficient Enterobacter aerogenes EA298 assessed as growth inhibition after 18 hrs by two-fold serial dilution method; format: functional; conditions: EA298, 18 h; outline: as §1
Klebsiella aerogenes [5] = experiment: Drug uptake in multidrug-resistant Enterobacter aerogenes EA289 overexpressing AcrAB-tolC at 123 uM after 15 to 60 mins by DUV microspectrofluorimetric analysis; format: ADME, organism-based; conditions: in vivo

Compound	MIC (Klebsiella aerogenes [1])	MIC (Escherichia coli [2])	MIC (Escherichia coli [3])	MIC (Klebsiella aerogenes [4])	Drug uptake (Klebsiella aerogenes [5])
N=C(N)NCCC[C@H](NC(=O)[C@H](Cc1c[nH]c2ccccc12)NC(=O)CCCC(=O)Nc1cccc(CN(Cc2ccccn2)Cc2ccccn2)n1)C(=O)N[C@@H](Cc1c[nH]c2ccccc12)C(=O)N[C@@H](CCCNC(=N)N)C(=O)N[C@@H](Cc1c[nH]c2ccccc12)C(=O)N[C@@H](CCCNC(=N)N)C(=O)OCc1ccccc1 ({X2-Glutaryl}-WRWRWR-OBn)	16 µM (≈ 24.6 µg/mL)	8 µM (≈ 12.3 µg/mL)	8 µM (≈ 12.3 µg/mL)	8 µM (≈ 12.3 µg/mL)	–
N=C(N)NCCC[C@H](NC(=O)CCCC(=O)Nc1cccc(CN(Cc2ccccn2)Cc2ccccn2)n1)C(=O)N[C@@H](Cc1c[nH]c2ccccc12)C(=O)N[C@@H](CCCNC(=N)N)C(=O)N[C@@H](Cc1c[nH]c2ccccc12)C(=O)N[C@@H](CCCNC(=N)N)C(=O)N[C@@H](Cc1c[nH]c2ccccc12)C(=O)OCc1ccccc1 ({X2-Glutaryl}-RWRWRW-OBn)	16 µM (≈ 24.6 µg/mL)	8 µM (≈ 12.3 µg/mL)	8 µM (≈ 12.3 µg/mL)	8 µM (≈ 12.3 µg/mL)	–
CC(=O)N[C@@H](CCCNC(=N)N)C(=O)N[C@@H](Cc1c[nH]c2ccccc12)C(=O)N[C@@H](CCCNC(=N)N)C(=O)N[C@@H](Cc1c[nH]c2ccccc12)C(=O)OCc1ccccc1 (Ac-RWRW-OBn)	> 128 µM	16 µM (≈ 13.4 µg/mL)	64 µM (≈ 53.4 µg/mL)	64 µM (≈ 53.4 µg/mL)	–
O=C(O)c1cn(C2CC2)c2cc(N3CCNCC3)c(F)cc2c1=O [CIPROFLOXACIN]	64 µM (≈ 21.2 µg/mL)	0.03 µM (≈ 0.00994 µg/mL)	0.125 µM (≈ 0.0414 µg/mL)	8 µM (≈ 2.65 µg/mL)	–
CN1CCN(c2c(F)cc3c(=O)c(C(=O)O)cn(CCF)c3c2F)CC1 [FLEROXACIN]	> 128 µM	0.125 µM (≈ 0.0462 µg/mL)	0.5 µM (≈ 0.185 µg/mL)	16 µM (≈ 5.91 µg/mL)	–
CN(C)c1cccc2c(S(=O)(=O)NCCCC[C@@H](NC(=O)CCCC(=O)Nc3cccc(CN(Cc4ccccc4)Cc4ccccc4)c3)C(=O)N[C@@H](CCCNC(=N)N)C(=O)N[C@@H](Cc3c[nH]c4ccccc34)C(=O)N[C@@H](CCCNC(=N)N)C(=O)N[C@@H](Cc3c[nH]c4ccccc34)C(=O)OCc3ccccc3)cccc12	–	–	–	–	Active
N=C(N)NCCC[C@H](NC(=O)[C@H](Cc1c[nH]c2ccccc12)NC(=O)CCCC(=O)Nc1cccc(CN(Cc2ccccn2)Cc2ccccn2)n1)C(=O)N[C@@H](Cc1c[nH]c2ccccc12)C(=O)N[C@@H](CCCNC(=N)N)C(=O)OCc1ccccc1 ({X2-Glutaryl}-WRWR-OBn)	8 µM (≈ 9.56 µg/mL)	8 µM (≈ 9.56 µg/mL)	16 µM (≈ 19.1 µg/mL)	4 µM (≈ 4.78 µg/mL)	–
N=C(N)NCCC[C@H](NC(=O)CCCC(=O)Nc1cccc(CN(Cc2ccccn2)Cc2ccccn2)n1)C(=O)N[C@@H](Cc1c[nH]c2ccccc12)C(=O)N[C@@H](CCCNC(=N)N)C(=O)N[C@@H](Cc1c[nH]c2ccccc12)C(=O)OCc1ccccc1 ({X2-Glutaryl}-RWRW-OBn)	16 µM (≈ 19.1 µg/mL)	8 µM (≈ 9.56 µg/mL)	32 µM (≈ 38.2 µg/mL)	8 µM (≈ 9.56 µg/mL)	–
CCCCC[C@H](CC(=O)NO)C(=O)N[C@H](C(=O)N1CCC[C@H]1CO)C(C)C [ACTINONIN]	> 128 µM	2 µM (≈ 0.771 µg/mL)	> 128 µM	32 µM (≈ 12.3 µg/mL)	–
N=C(N)NCCC[C@H](NC(=O)CCCC(=O)Nc1cccc(CN(Cc2ccccc2)Cc2ccccc2)c1)C(=O)N[C@@H](Cc1c[nH]c2ccccc12)C(=O)N[C@@H](CCCNC(=N)N)C(=O)N[C@@H](Cc1c[nH]c2ccccc12)C(=O)OCc1ccccc1 ({X1-Glutaryl}-RWRW-OBn)	64 µM (≈ 76.3 µg/mL)	64 µM (≈ 76.3 µg/mL)	64 µM (≈ 76.3 µg/mL)	64 µM (≈ 76.3 µg/mL)	–

From ChEMBL document CHEMBL2384943, “New Peptide-based antimicrobials for tackling drug resistance in bacteria: single-cell fluorescence imaging” (ACS Med Chem Lett, 2013)
